Results as given in ChEMBL document CHEMBL4020804, “Minor phenolics from Angelica keiskei and their proliferative effects on Hep3B cells” (Bioorg Med Chem Lett, 2017).

Columns and labels:
Hep 3B2 [1] = assay: Cytotoxicity against human Hep3B cells assessed as effect on cell attachment at 0.1 to 100 uM measured every day during 4 days incubation period by microscopic method; assay type: cell-based; settings: hep 3b2, 96 h
Summary of the method: (§1)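 Hep3B kept in DMEM/10% FBS, 37°C, 5% CO2, then seeded at 1×10^5 cells/ml in medium containing compound (0.1–100 μM; DMSO-only control) in monolayer. Cells were checked daily by microscope for attachment and morphology, and counted after 4 days, in triplicate, in three independent experiments. Counts are given as % of the 0 μM group.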

Hep 3B2 [2] = assay: Proliferative activity against human Hep3B cells assessed as cell viability at 10 uM after 4 days by cell counting method relative to control; assay type: functional; settings: 96 h, read-out: Activity; summary of the method: as §1
NIH3T3 [3] = assay: Cytoprotective activity against GOX-induced oxidative stress in mouse NIH/3T3 cells assessed as cell survival at 0.1 uM treated for 5 hrs with 15 mU/ml GOX challenge by MTT assay (reference value: 42.71 +/- 2.10%); assay type: functional; settings: NIH3T3, 5 h, read-out: Survival
Hep 3B2 [4] = assay: Proliferative activity against human Hep3B cells assessed as cell viability at 0.1 uM after 4 days by cell counting method relative to control; assay type: functional; settings: 96 h, read-out: Activity; summary of the method: as §1
Hep 3B2 [5] = assay: Cytoprotective activity against GOX-induced oxidative stress in human Hep3B cells assessed as cell survival at 1 uM treated for 5 hrs with 15 mU/ml GOX challenge by MTT assay (reference value: 41.51 +/- 1.39%); assay type: functional; settings: read-out: Survival
NIH3T3 [6] = assay: Cytoprotective activity against GOX-induced cytotoxicity in mouse NIH/3T3 cells assessed as LDH release at 100 uM treated for 5 hrs with 15 mU/ml GOX challenge by spectrophotometric method (reference value: 63.34 +/- 1.85%); assay type: functional
Hep 3B2 [7] = assay: Cytoprotective activity against GOX-induced oxidative stress in human Hep3B cells assessed as cell survival at 10 uM treated for 5 hrs with 15 mU/ml GOX challenge by MTT assay (reference value: 41.51 +/- 1.39%); assay type: functional; settings: read-out: Survival
Hep 3B2 [8] = assay: Proliferative activity against human Hep3B cells assessed as cell viability after 4 days by cell counting method; assay type: functional, cell-based; summary of the method: as §1
NIH3T3 [9] = assay: Cytoprotective activity against GOX-induced cytotoxicity in mouse NIH/3T3 cells assessed as decrease in LDH release treated for 5 hrs with 15 mU/ml GOX challenge by spectrophotometric method; assay type: functional, cell-based
Hep 3B2 [10] = assay: Cytoprotective activity against GOX-induced cytotoxicity in human Hep3B cells assessed as LDH release at 10 uM treated for 5 hrs with 15 mU/ml GOX challenge by spectrophotometric method (reference value: 60.94 +/- 1.18%); assay type: functional
Hep 3B2 [11] = assay: Cytoprotective activity against GOX-induced oxidative stress in human Hep3B cells assessed as cell survival at 100 uM treated for 5 hrs with 15 mU/ml GOX challenge by MTT assay (reference value: 41.51 +/- 1.39%); assay type: functional; settings: read-out: Survival
Hep 3B2 [12] = assay: Cytoprotective activity against GOX-induced cytotoxicity in human Hep3B cells assessed as LDH release at 100 uM treated for 5 hrs with 15 mU/ml GOX challenge by spectrophotometric method (reference value: 60.94 +/- 1.18%); assay type: functional
Hep 3B2 [13] = assay: Proliferative activity against human Hep3B cells assessed as cell viability at 100 uM after 4 days by cell counting method relative to control; assay type: functional; settings: 96 h, read-out: Activity; summary of the method: as §1
Hep 3B2 [14] = assay: Cytoprotective activity against GOX-induced cytotoxicity in human Hep3B cells assessed as decrease in LDH release treated for 5 hrs with 15 mU/ml GOX challenge by spectrophotometric method; assay type: functional, cell-based
Hep 3B2 [15] = assay: Cytotoxicity against human Hep3B cells assessed as effect on cell morphology at 0.1 to 100 uM measured every day during 4 days incubation period by microscopic method; assay type: cell-based; settings: hep 3b2, 96 h; summary of the method: as §1
NIH3T3 [16] = assay: Cytoprotective activity against GOX-induced oxidative stress in mouse NIH/3T3 cells assessed as cell survival at 10 uM treated for 5 hrs with 15 mU/ml GOX challenge by MTT assay (reference value: 42.71 +/- 2.10%); assay type: functional; settings: NIH3T3, 5 h, read-out: Survival
Hep 3B2 [17] = assay: Cytoprotective activity against GOX-induced oxidative stress in human Hep3B cells assessed as cell survival at 0.1 uM treated for 5 hrs with 15 mU/ml GOX challenge by MTT assay (reference value: 41.51 +/- 1.39%); assay type: functional; settings: read-out: Survival
Hep 3B2 [18] = assay: Cytoprotective activity against GOX-induced cytotoxicity in human Hep3B cells assessed as LDH release at 0.1 uM treated for 5 hrs with 15 mU/ml GOX challenge by spectrophotometric method (reference value: 60.94 +/- 1.18%); assay type: functional
NIH3T3 [19] = assay: Cytoprotective activity against GOX-induced oxidative stress in mouse NIH/3T3 cells assessed as increase in cell survival treated for 5 hrs with 15 mU/ml GOX challenge by MTT assay; assay type: functional, cell-based
Summary of the method: (§2)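 Cells plated at 7×10^4 per well; next day exposed for 5 h to compound (0.1–100 μM) with 15 mU/ml glucose oxidase in growth medium. Viability expressed relative to GOX-free cells; α-tocopherol positive control.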

NIH3T3 [20] = assay: Cytoprotective activity against GOX-induced oxidative stress in mouse NIH/3T3 cells assessed as cell survival at 1 uM treated for 5 hrs with 15 mU/ml GOX challenge by MTT assay (reference value: 42.71 +/- 2.10%); assay type: functional; settings: NIH3T3, 5 h, read-out: Survival
NIH3T3 [21] = assay: Cytoprotective activity against GOX-induced cytotoxicity in mouse NIH/3T3 cells assessed as LDH release at 0.1 uM treated for 5 hrs with 15 mU/ml GOX challenge by spectrophotometric method (reference value: 63.34 +/- 1.85%); assay type: functional
NIH3T3 [22] = assay: Cytoprotective activity against GOX-induced cytotoxicity in mouse NIH/3T3 cells assessed as LDH release at 1 uM treated for 5 hrs with 15 mU/ml GOX challenge by spectrophotometric method (reference value: 63.34 +/- 1.85%); assay type: functional
NIH3T3 [23] = assay: Cytoprotective activity against GOX-induced cytotoxicity in mouse NIH/3T3 cells assessed as LDH release at 10 uM treated for 5 hrs with 15 mU/ml GOX challenge by spectrophotometric method (reference value: 63.34 +/- 1.85%); assay type: functional
NIH3T3 [24] = assay: Cytoprotective activity against GOX-induced oxidative stress in mouse NIH/3T3 cells assessed as cell survival at 100 uM treated for 5 hrs with 15 mU/ml GOX challenge by MTT assay (reference value: 42.71 +/- 2.10%); assay type: functional; settings: NIH3T3, 5 h, read-out: Survival
Hep 3B2 [25] = assay: Cytoprotective activity against GOX-induced oxidative stress in human Hep3B cells assessed as increase in cell survival treated for 5 hrs with 15 mU/ml GOX challenge by MTT assay; assay type: functional, cell-based; summary of the method: as §2
Hep 3B2 [26] = assay: Proliferative activity against human Hep3B cells assessed as cell viability at 1 uM after 4 days by cell counting method relative to control; assay type: functional; settings: 96 h, read-out: Activity; summary of the method: as §1
Hep 3B2 [27] = assay: Cytoprotective activity against GOX-induced cytotoxicity in human Hep3B cells assessed as LDH release at 1 uM treated for 5 hrs with 15 mU/ml GOX challenge by spectrophotometric method (reference value: 60.94 +/- 1.18%); assay type: functional

Compound	viability at 0.1 µM (NIH3T3 [3]) [%]	viability at 1 µM (Hep 3B2 [5]) [%]	Activity (NIH3T3 [6]) [%]	viability at 10 µM (Hep 3B2 [7]) [%]	Activity (NIH3T3 [9])	Activity (Hep 3B2 [10]) [%]	viability at 100 µM (Hep 3B2 [11]) [%]	Activity (Hep 3B2 [12]) [%]	Activity (Hep 3B2 [14])	viability at 10 µM (NIH3T3 [16]) [%]	viability at 0.1 µM (Hep 3B2 [17]) [%]	Activity (Hep 3B2 [18]) [%]	Activity (NIH3T3 [19])	viability at 1 µM (NIH3T3 [20]) [%]	Activity (NIH3T3 [21]) [%]	Activity (NIH3T3 [22]) [%]	Activity (NIH3T3 [23]) [%]	viability at 100 µM (NIH3T3 [24]) [%]	Activity (Hep 3B2 [25])	Activity (Hep 3B2 [27]) [%]	further results
CC(C)C(=O)O[C@@H]1Cc2c(ccc3ccc(=O)oc23)OC1(C)C	45.7	56.1	8.13	66.5	Dose-dependent effect	18.04	82.3	7.64	Dose-dependent effect	67.4	44.8	28.99	Dose-dependent effect	55.6	31.31	25.89	19.53	83.1	Dose-dependent effect	23.78	Activity (Hep 3B2 [1]): Non-Toxic; viability at 10 µM (Hep 3B2 [2]): 110%; viability at 0.1 µM (Hep 3B2 [4]): 100%; Activity (Hep 3B2 [8]): Dose-dependent effect; viability at 100 µM (Hep 3B2 [13]): 147%; Activity (Hep 3B2 [15]): Non-Toxic; viability at 1 µM (Hep 3B2 [26]): 101%
O=C(CCc1ccc(O)cc1)c1ccc(O)cc1O [DAVIDIGENIN]	60.6	83.4	3.1	94.9	Dose-dependent effect	11.83	104	4.16	Dose-dependent effect	113	59.3	22.37	Dose-dependent effect	84	24.04	15.74	12.69	123	Dose-dependent effect	18.61	Activity (Hep 3B2 [1]): Non-Toxic; viability at 10 µM (Hep 3B2 [2]): 116%; viability at 0.1 µM (Hep 3B2 [4]): 104%; Activity (Hep 3B2 [8]): Dose-dependent effect; viability at 100 µM (Hep 3B2 [13]): 140%; Activity (Hep 3B2 [15]): Non-Toxic; viability at 1 µM (Hep 3B2 [26]): 106%
C/C=C(/C)C(=O)O[C@@H]1c2c(ccc3ccc(=O)oc23)OC(C)(C)[C@@H]1O[C@@H]1O[C@H](CO)[C@@H](O)[C@H](O)[C@H]1O	58.6	65.3	5.75	76.9	Dose-dependent effect	10.28	91.2	6.16	Dose-dependent effect	75.8	59.2	28.01	Dose-dependent effect	64.5	29.9	21.12	9.25	93.8	Dose-dependent effect	19.57	Activity (Hep 3B2 [1]): Non-Toxic; viability at 10 µM (Hep 3B2 [2]): 113%; viability at 0.1 µM (Hep 3B2 [4]): 101%; Activity (Hep 3B2 [8]): Dose-dependent effect; viability at 100 µM (Hep 3B2 [13]): 114%; Activity (Hep 3B2 [15]): Non-Toxic; viability at 1 µM (Hep 3B2 [26]): 102%
C/C(=C\Cc1c(O)ccc(C(=O)/C=C/c2ccc(O)cc2)c1O)CCC(=O)O	43.2	45.5	6.96	57.1	Dose-dependent effect	16.93	74.1	7.6	Dose-dependent effect	57.8	44.3	30.97	Dose-dependent effect	44.7	36.37	20.71	18.78	74.5	Dose-dependent effect	20.34	Activity (Hep 3B2 [1]): Non-Toxic; viability at 10 µM (Hep 3B2 [2]): 107%; viability at 0.1 µM (Hep 3B2 [4]): 100%; Activity (Hep 3B2 [8]): Dose-dependent effect; viability at 100 µM (Hep 3B2 [13]): 115%; Activity (Hep 3B2 [15]): Non-Toxic; viability at 1 µM (Hep 3B2 [26]): 100%
Cc1c(C)c2c(c(C)c1O)CC[C@@](C)(CCC[C@H](C)CCC[C@H](C)CCCC(C)C)O2 [ALPHA-TOCOPHEROL]	61.2	66.8	10.51	70.7	Dose-dependent effect	18.89	79.6	13	Dose-dependent effect	69.1	62.2	25.13	Dose-dependent effect	65.8	26.51	22.37	15.02	77.9	Dose-dependent effect	21.14	
CO[C@H]1c2c(ccc3ccc(=O)oc23)O[C@@H]1C(C)(C)O	69	87.1	1.89	100	Dose-dependent effect	5.66	112	2.59	Dose-dependent effect	118	69.2	14.07	Dose-dependent effect	93	15.41	6.59	4.2	129	Dose-dependent effect	10.56	Activity (Hep 3B2 [1]): Non-Toxic; viability at 10 µM (Hep 3B2 [2]): 147%; viability at 0.1 µM (Hep 3B2 [4]): 106%; Activity (Hep 3B2 [8]): Dose-dependent effect; viability at 100 µM (Hep 3B2 [13]): 163%; Activity (Hep 3B2 [15]): Non-Toxic; viability at 1 µM (Hep 3B2 [26]): 118%
